Measured values reported in ChEMBL document CHEMBL1138232, “Optimization of naphthalimide-imidazoacridone with potent antitumor activity leading to clinical candidate (HKH40A, RTA 502)” (J Med Chem, 2007).

Experiments:
U-251 = assay: Antitumor activity against human U251 cells after 48 hrs; format: functional; details: U-251, 48 h
How it was run: (§1)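 NCI 60 human tumour cell line screen; 48 h continuous drug exposure. Compounds tested as tri(methanesulfonate) salts, soluble in water and dilute buffers. Dilute solutions are light-sensitive and adsorb to glass or quartz.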

LOX IMVI = assay: Antitumor activity against human LOX IMVI cells after 48 hrs; format: functional
How it was run: (§2)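 Tested in the NCI 60 human tumour cell line screen, with continuous drug exposure for 48 h. Values include LC50 derived from the screen.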

SK-MEL-28 = assay: Antitumor activity against human SK-MEL-28 cells after 48 hrs; format: functional; details: SK-MEL-28, 48 h; how it was run: as §2
SK-MEL-5 = assay: Antitumor activity against human SK-MEL-5 cells after 48 hrs; format: functional; details: SK-MEL-5, 48 h; how it was run: as §2
SK-MEL-2 = assay: Antitumor activity against human SK-MEL-2 cells after 48 hrs; format: functional; details: SK-MEL-2, 48 h; how it was run: as §2
OVCAR-3 = assay: Antitumor activity against human OVCAR-3 cells after 48 hrs; format: functional; details: OVCAR-3, 48 h; how it was run: as §2
HCT-116 [1] = assay: Growth inhibition of human HCT116 cells after 5 days by MTT assay; format: functional; details: HCT-116, 120 h
How it was run: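 MTT assay after 5 day continuous exposure. GI50, TGI and LC50 calculated from the MTT data. Means ± SD of at least three independent experiments; coefficients of variation 10-20%. Compounds used as tri(methanesulfonate) salts.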

HCT-116 [2] = assay: Antitumor activity against human HCT116 cells expressing wild type p53; format: functional; details: read-out: LC50 (the source's name)
How it was run: (§3)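 Compounds tested as tri(methanesulfonate) salts, soluble in water and dilute buffers. Human tumour cells carrying wild-type or mutated p53 were exposed for 5 days, and viability was read by MTT assay. GI50, TGI and LC50 were calculated from the MTT data. Values are means ± SD of at least three independent experiments, with coefficients of variation of 10–20%.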

PC-3 [3] = assay: Antitumor activity against PC3 cells expressing mutated p53; format: functional, cell-based; details: Homo sapiens; how it was run: as §3
HCT-116 [4] = assay: Cell cycle arrest in HCT116 cells assessed as accumulation at G2/M phase at 50 nM after 72 hrs; format: functional, Homo sapiens
How it was run: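 HCT116 cells exposed to 50 nM drug for 72 h, then cell-cycle distribution analysed. Sub-G1, G1, S and G2/M fractions reported as percent of cells, with untreated control cells for comparison.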

[5] = Plasma clearance in CD2F1 mouse at 20 mg/kg, iv; format: ADME, organism-based; parameters: dose 20 mg/kg, route intravenous
How it was run: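 Pilot pharmacokinetics in CD2F1 mice after i.v. injection. Total plasma clearance derived from plasma concentration data.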

[6] = Drug level in NCR nu/nu mouse plasma at 20 mg/kg, iv after 8 hrs; format: ADME, organism-based; parameters: dose 20 mg/kg, route intravenous
How it was run: (§4)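 Single i.v. dose of 20 mg/kg to ncr nu/nu mice and an F344 rat. Plasma concentrations followed over time and fitted by nonlinear regression to give distribution and elimination phases, AUC and apparent volumes of distribution. Detection limit 50 nM.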

[7] = Apparent volume of distribution in NCR nu/nu mouse at 20 mg/kg, iv; format: ADME, organism-based; parameters: dose 20 mg/kg, route intravenous; details: in vivo; how it was run: as §4
[8] = Apparent volume of distribution in F344 rat at 20 mg/kg, iv; format: ADME, organism-based; parameters: dose 20 mg/kg, route intravenous; details: in vivo; how it was run: as §4
[9] = Antitumor activity against human HL60 (TB) cells after 48 hrs; format: functional, HL-60(TB); details: HL-60, 48 h; how it was run: as §2
SR = assay: Antitumor activity against human SR cells after 48 hrs; format: functional; how it was run: as §1
NCI-H226 = assay: Antitumor activity against human NCI-H226 cells after 48 hrs; format: functional; details: NCI-H226, 48 h; how it was run: as §2
[10] = Antitumor activity against human NCI-H322 cells after 48 hrs; format: functional; details: NCI-H322, 48 h; how it was run: as §2
NCI-H522 = assay: Antitumor activity against human NCI-H522 cells after 48 hrs; format: functional; details: NCI-H522, 48 h; how it was run: as §2
COLO 205 = assay: Antitumor activity against human COLO205 cells after 48 hrs; format: functional; details: COLO 205, 48 h; how it was run: as §2
HCT-15 = assay: Antitumor activity against human HCT15 cells after 48 hrs; format: functional; details: HCT-15, 48 h; how it was run: as §2
SW-620 = assay: Antitumor activity against human SW620 cells after 48 hrs; format: functional; details: SW-620, 48 h; how it was run: as §1
SF-295 = assay: Antitumor activity against human SF295 cells after 48 hrs; format: functional; details: SF-295, 48 h; how it was run: as §2
SF-539 = assay: Antitumor activity against human SF539 cells after 48 hrs; format: functional; details: SF-539, 48 h; how it was run: as §2
SNB-19 = assay: Antitumor activity against human SNB19 cells after 48 hrs; format: functional; details: SNB-19, 48 h; how it was run: as §2
SNB-75 = assay: Antitumor activity against human SNB75 cells after 48 hrs; format: functional; details: SNB-75, 48 h; how it was run: as §1
OVCAR-4 = assay: Antitumor activity against human OVCAR4 cells after 48 hrs; format: functional; details: OVCAR-4, 48 h; how it was run: as §2
SK-OV-3 = assay: Antitumor activity against human SK-OV-3 cells after 48 hrs; format: functional; details: SK-OV-3, 48 h; how it was run: as §2
786-0 = assay: Antitumor activity against human 786-0 cells after 48 hrs; format: functional; details: 786-0, 48 h; how it was run: as §2
ACHN = assay: Antitumor activity against human ACHN cells after 48 hrs; format: functional; how it was run: as §2
PC-3 [11] = assay: Antitumor activity against human PC3 cells after 48 hrs; format: functional; details: PC-3, 48 h; how it was run: as §2
BT-549 = assay: Antitumor activity against human BT549 cells after 48 hrs; format: functional; details: BT-549, 48 h; how it was run: as §2
T47D = assay: Antitumor activity against human T47D cells after 48 hrs; format: functional; how it was run: as §1
[12] = read-out: Log LC50 (the source's name) (converted)

COc1ccc2c(c1)c(=O)c1c(NCCCN3CCN(CCCN4C(=O)c5cccc6cc([N+](=O)[O-])cc(c56)C4=O)CC3)ccc3ncn2c31.CS(=O)(=O)O
GI50 (U-251): 2.19 nM | CC50 (U-251; [12]): > 1000 nM | TGI (U-251; read-out: Log TGI (converted)): > 1000 nM | GI50 (LOX IMVI): 1.86 nM | CC50 (LOX IMVI; [12]): > 1000 nM | TGI (LOX IMVI; read-out: Log TGI (converted)): 77.6 nM | GI50 (SK-MEL-28): 5.5 nM | CC50 (SK-MEL-28; [12]): > 1000 nM | TGI (SK-MEL-28; read-out: Log TGI (converted)): 933 nM | GI50 (SK-MEL-5): 4.9 nM | CC50 (SK-MEL-5; [12]): 871 nM | TGI (SK-MEL-5; read-out: Log TGI (converted)): 43.6 nM | GI50 (SK-MEL-2): 27.5 nM | CC50 (SK-MEL-2; [12]): > 1000 nM | TGI (SK-MEL-2; read-out: Log TGI (converted)): > 1000 nM | GI50 (OVCAR-3): 50.1 nM | CC50 (OVCAR-3; [12]): > 1000 nM | TGI (OVCAR-3; read-out: Log TGI (converted)): > 1000 nM | GI50 (HCT-116 [1]): 1 nM | LC50 (HCT-116 [1]): 30 nM | CC50 (HCT-116 [2]): 30 nM | IC50 (PC-3 [3]): 45 nM | Activity (HCT-116 [4]): 27.1% | clearance [5]: 238 mL/min/kg | concentration at 8 h [6]: 70 nM | Vd [7]: 57 L/kg | Vd [8]: 138 L/kg | GI50 [9]: 0.159 nM | CC50 [9, 12]: > 1000 nM | GI50 (SR): < 0.1 nM | CC50 (SR; [12]): 17 nM | TGI (SR; read-out: Log TGI (converted)): < 0.1 nM | GI50 (NCI-H226): 1.32 nM | CC50 (NCI-H226; [12]): > 1000 nM | TGI (NCI-H226; read-out: Log TGI (converted)): 32.4 nM | GI50 [10]: 5.89 nM | CC50 [10, 12]: > 1000 nM | TGI ([10]; read-out: Log TGI (converted)): 309 nM | GI50 (NCI-H522): 4.17 nM | CC50 (NCI-H522; [12]): > 1000 nM | TGI (NCI-H522; read-out: Log TGI (converted)): 151 nM | GI50 (COLO 205): 6.31 nM | CC50 (COLO 205; [12]): > 1000 nM | TGI (COLO 205; read-out: Log TGI (converted)): > 1000 nM | GI50 (HCT-15): 3.09 nM | CC50 (HCT-15; [12]): > 1000 nM | TGI (HCT-15; read-out: Log TGI (converted)): > 1000 nM | GI50 (SW-620): 0.676 nM | CC50 (SW-620; [12]): > 1000 nM | TGI (SW-620; read-out: Log TGI (converted)): > 1000 nM | GI50 (SF-295): 1 nM | CC50 (SF-295; [12]): > 1000 nM | TGI (SF-295; read-out: Log TGI (converted)): 79.4 nM | GI50 (SF-539): 2.75 nM | CC50 (SF-539; [12]): > 1000 nM | TGI (SF-539; read-out: Log TGI (converted)): 25.1 nM | GI50 (SNB-19): 8.51 nM | CC50 (SNB-19; [12]): > 1000 nM | TGI (SNB-19; read-out: Log TGI (converted)): > 1000 nM | GI50 (SNB-75): 6.76 nM | CC50 (SNB-75; [12]): > 1000 nM | TGI (SNB-75; read-out: Log TGI (converted)): 214 nM | GI50 (OVCAR-4): 4.9 nM | CC50 (OVCAR-4; [12]): > 1000 nM | TGI (OVCAR-4; read-out: Log TGI (converted)): 87.1 nM | GI50 (SK-OV-3): 151 nM | CC50 (SK-OV-3; [12]): > 1000 nM | TGI (SK-OV-3; read-out: Log TGI (converted)): > 1000 nM | GI50 (786-0): 5.25 nM | CC50 (786-0; [12]): > 1000 nM | TGI (786-0; read-out: Log TGI (converted)): > 1000 nM | GI50 (ACHN): 0.407 nM | CC50 (ACHN; [12]): > 1000 nM | TGI (ACHN; read-out: Log TGI (converted)): 63.1 nM | GI50 (PC-3 [11]): 3.09 nM | CC50 (PC-3 [11]; [12]): > 1000 nM | TGI (PC-3 [11]; read-out: Log TGI (converted)): 339 nM | GI50 (BT-549): 3.09 nM | CC50 (BT-549; [12]): > 1000 nM | TGI (BT-549; read-out: Log TGI (converted)): 53.7 nM | GI50 (T47D): 8.71 nM | CC50 (T47D; [12]): > 1000 nM | TGI (T47D; read-out: Log TGI (converted)): > 1000 nM
